# Results from ChEMBL document CHEMBL1146089, “Development of the first potential covalent inhibitors of anandamide cellular uptake” (J Med Chem, 2006).
# Legend:
# RBL-2H3 [1] = experiment: Inhibition of uptake of [14C]anandamide pre-incubated for 1 hr with intact RBL2H3 cells expressing AEA membrane transporter; assay type: functional, cell-based; settings: Rattus norvegicus
# Method in brief: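 RBL-2H3 cells preincubated with compound 60 min at 25 °C under normal lab light. Cells then washed 3× with medium containing 0.2% BSA and 2× with BSA-free medium, then given [14C]AEA for 5 min without inhibitor. Uptake was taken as residual [14C]AEA in the medium (CHCl3/CH3OH 2:1 extraction, scintillation counting). IC50, N = 3.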
# [2] = molecular target: T1, Fatty-acid amide hydrolase 1 (Rattus norvegicus, UniProt P97612); experiment: Inhibition of [14C]anandamide hydrolysis in rat brain membrane in the absence of UV irradiation; assay type: functional, cell membranes
# T1 sequence (P97612 whole entry): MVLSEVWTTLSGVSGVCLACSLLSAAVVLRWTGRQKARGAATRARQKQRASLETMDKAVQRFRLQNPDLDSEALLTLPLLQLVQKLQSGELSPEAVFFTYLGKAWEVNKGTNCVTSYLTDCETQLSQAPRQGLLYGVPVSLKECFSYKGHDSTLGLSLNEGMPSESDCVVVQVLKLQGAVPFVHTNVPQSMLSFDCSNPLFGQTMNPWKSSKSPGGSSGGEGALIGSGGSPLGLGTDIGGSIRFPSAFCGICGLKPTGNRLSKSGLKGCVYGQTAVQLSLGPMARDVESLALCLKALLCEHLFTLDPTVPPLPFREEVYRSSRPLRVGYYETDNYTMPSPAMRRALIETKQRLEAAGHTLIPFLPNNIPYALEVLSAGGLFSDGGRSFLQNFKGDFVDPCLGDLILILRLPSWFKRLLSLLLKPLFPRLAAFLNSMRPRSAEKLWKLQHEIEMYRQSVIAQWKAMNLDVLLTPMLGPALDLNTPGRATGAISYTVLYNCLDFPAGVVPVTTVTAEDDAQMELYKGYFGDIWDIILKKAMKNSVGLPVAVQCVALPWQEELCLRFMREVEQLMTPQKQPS
# RBL-2H3 [3] = experiment: Inhibition of uptake of [14C]anandamide co-incubated with RBL2H3 cells expressing AEA membrane transporter; assay type: functional, cell-based; settings: Rattus norvegicus
# Method in brief: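 RBL-2H3 cells incubated with [14C]AEA for 5 min at 37 °C with increasing compound concentrations, sometimes after a 10 min preincubation with compound. Uptake was taken as residual [14C]AEA in the medium after CHCl3/CH3OH 2:1 extraction and scintillation counting. Nonspecific binding was measured with 100 µM AEA. IC50 calculated, mean ± SE, N = 3.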
# [4] = molecular target: T1, Fatty-acid amide hydrolase 1; experiment: Inhibition of [14C]anandamide hydrolysis in rat brain membrane
# C6 [5] = experiment: Inhibition of [14C]anandamide uptake in C6 cells expressing AEA membrane transporter under UV irradiation at 10 uM; assay type: functional; settings: Rattus norvegicus, C6, light or radiation study
# Method in brief: (§1)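 Rat C6 glioma cells preincubated with compound 8 min at 25 °C, either in the dark or under UV light (315-400 nm, 125W). Cells then washed 3× with medium containing 0.2% BSA and 2× with BSA-free medium, then given [14C]AEA for 5 min with no inhibitor present. Uptake was taken as residual [14C]AEA in the medium (CHCl3/CH3OH 2:1 extraction, scintillation counting). Nonspecific binding was measured with 100 µM AEA. Values are % inhibition, mean ± SE, N = 3 or 6.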
# C6 [6] = experiment: Inhibition of [14C]anandamide uptake in C6 cells expressing AEA membrane transporter in dark at 10 uM; assay type: functional; settings: Rattus norvegicus; method in brief: as §1
# C6 [7] = experiment: Inhibition of [14C]anandamide uptake in C6 cells expressing AEA membrane transporter in dark at 5 uM; assay type: functional; settings: Rattus norvegicus; method in brief: as §1
# C6 [8] = experiment: Inhibition of [14C]anandamide uptake in C6 cells expressing AEA membrane transporter under UV irradiation at 5 uM; assay type: functional; settings: Rattus norvegicus, C6, light or radiation study; method in brief: as §1
Compound,IC50 [2],IC50 (RBL-2H3 [3]),IC50 [4],further results
CCCCCCCC/C=C\CCCCCCCC(=O)N[C@@H](CO)Cc1ccc(C(=O)C=[N+]=[N-])cc1,,> 25 µM,,
O=C(CCCCCCC/C=C\CCCCCCCCBr)N[C@H](CO)Cc1ccc(O)cc1,,10.2 µM,,IC50 (RBL-2H3 [1]): > 25 µM
O=C(CCCCCCC/C=C\CCOC(=O)c1ccccc1)N[C@H](CO)Cc1ccc(O)cc1,> 50 µM,> 25 µM,> 50 µM,
[N-]=[N+]=Nc1ccc(I)cc1C(=O)OCC/C=C\CCCCCCCC(=O)N[C@H](CO)Cc1ccc(O)cc1,> 50 µM,11 µM,> 50 µM,inhibition at 10 µM (C6 [5]): 60%; inhibition at 10 µM (C6 [6]): 32.8%
CCCCCCCC/C=C\CCCCCCCC(=O)N[C@H](CO)Cc1ccc(C(=O)c2ccccc2)cc1,,6 µM,,inhibition at 5 µM (C6 [7]): 37.5%; inhibition at 10 µM (C6 [5]): 57.2%; inhibition at 10 µM (C6 [6]): 65.8%; inhibition at 5 µM (C6 [8]): 30.3%
CCCCCCCC/C=C/CCCCCCCC(=O)N[C@H](CO)Cc1ccc(C(=O)c2ccccc2)cc1,,10 µM,,
O=C(CCCCCCC/C=C\CCCCCCCCI)N[C@H](CO)Cc1ccc(O)cc1,,10.8 µM,,IC50 (RBL-2H3 [1]): > 25 µM
CCCCCCCC/C=C\CCCCCCCC(=O)N[C@H](Cc1ccc(O)cc1)C(=O)CCl,> 50 µM,> 25 µM,> 50 µM,
CCCCCCCC/C=C\CCCCCCCC(=O)N[C@H](Cc1ccc(O)cc1)C(=O)CI,> 50 µM,> 25 µM,> 50 µM,
CCCCCCCC/C=C\CCCCCCCC(=O)N[C@H](CO)Cc1ccc(C(=O)CCl)cc1,,> 25 µM,,
N#CCCCCCCCC/C=C\CCCCCCCC(=O)N[C@@H](CO)Cc1ccc(O)cc1,,> 25 µM,,

# Now from value to compound, other results behind:
IC50 [2],IC50 (RBL-2H3 [3]),IC50 [4],Compound,further results
> 50 µM,16.1 µM,> 50 µM,CCCCCCCC/C=C\CCCCCCCC(=O)N[C@@H](Cc1ccc(O)cc1)C(=O)COC(=O)c1c(Cl)cccc1Cl,IC50 (RBL-2H3 [1]): > 25 µM
> 50 µM,10 µM,> 50 µM,CCCCCCCC/C=C\CCCCCCCC(=O)N[C@@H](Cc1ccc(O)cc1)C(=O)CCl,IC50 (RBL-2H3 [1]): > 25 µM
,20.1 µM,,O=C(CCCCCCC/C=C\CCCCCCCCBr)N[C@@H](CO)Cc1ccc(O)cc1,
,8.1 µM,,CCCCCCCC/C=C\CCCCCCCC(=O)N[C@@H](CO)Cc1ccc(C(=O)c2ccc(O)cc2)cc1,
,23.1 µM,,N#CCCCCCCCC/C=C\CCCCCCCC(=O)N[C@H](CO)Cc1ccc(O)cc1,
,10.1 µM,,CCCCCCCC/C=C\CCCCCCCC(=O)N[C@H](CO)Cc1ccc(C(=O)c2ccc(O)cc2)cc1,inhibition at 5 µM (C6 [7]): 28.3%; inhibition at 10 µM (C6 [5]): 73.2%; inhibition at 10 µM (C6 [6]): 73.6%; inhibition at 5 µM (C6 [8]): 68.6%
,14 µM,,O=C(CCCCCCC/C=C\CCCCCCCCI)N[C@@H](CO)Cc1ccc(O)cc1,IC50 (RBL-2H3 [1]): > 25 µM
> 50 µM,> 25 µM,> 50 µM,CCCCCCCC/C=C\CCCCCCCC(=O)N[C@@H](Cc1ccc(O)cc1)C(=O)CI,
> 50 µM,7.5 µM,> 50 µM,CCCCCCCC/C=C\CCCCCCCC(=O)N[C@H](Cc1ccc(O)cc1)C(=O)COC(=O)c1c(Cl)cccc1Cl,IC50 (RBL-2H3 [1]): > 25 µM
,> 25 µM,,CCCCCCCC/C=C\CCCCCCCC(=O)N[C@H](CO)Cc1ccc(C(=O)C=[N+]=[N-])cc1,
